Data as given in PubChem BioAssay AID624353 (The Scripps Research Institute Molecular Screening Center, 2012).
Calls of active or inactive are those of the source.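 The calls were made as follows: active = insulin-degrading enzyme inhibitors with IC50 at or below 10 µM; inactive = the rest.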

These compounds were tested against Insulin-degrading enzyme (Homo sapiens) (UniProt P14735) (assay: IDE inhibitors, wild-type enzyme, late-stage follow-up, counter-screen for IDE inhibitor project, biochemical, fluorescence polarization, FAbetaB substrate, round 2 (AID 624353)). Settings: recombinant IDE, FAbetaB cleavage.
Chain of Insulin-degrading enzyme (Homo sapiens) (P14735 whole entry, looked up): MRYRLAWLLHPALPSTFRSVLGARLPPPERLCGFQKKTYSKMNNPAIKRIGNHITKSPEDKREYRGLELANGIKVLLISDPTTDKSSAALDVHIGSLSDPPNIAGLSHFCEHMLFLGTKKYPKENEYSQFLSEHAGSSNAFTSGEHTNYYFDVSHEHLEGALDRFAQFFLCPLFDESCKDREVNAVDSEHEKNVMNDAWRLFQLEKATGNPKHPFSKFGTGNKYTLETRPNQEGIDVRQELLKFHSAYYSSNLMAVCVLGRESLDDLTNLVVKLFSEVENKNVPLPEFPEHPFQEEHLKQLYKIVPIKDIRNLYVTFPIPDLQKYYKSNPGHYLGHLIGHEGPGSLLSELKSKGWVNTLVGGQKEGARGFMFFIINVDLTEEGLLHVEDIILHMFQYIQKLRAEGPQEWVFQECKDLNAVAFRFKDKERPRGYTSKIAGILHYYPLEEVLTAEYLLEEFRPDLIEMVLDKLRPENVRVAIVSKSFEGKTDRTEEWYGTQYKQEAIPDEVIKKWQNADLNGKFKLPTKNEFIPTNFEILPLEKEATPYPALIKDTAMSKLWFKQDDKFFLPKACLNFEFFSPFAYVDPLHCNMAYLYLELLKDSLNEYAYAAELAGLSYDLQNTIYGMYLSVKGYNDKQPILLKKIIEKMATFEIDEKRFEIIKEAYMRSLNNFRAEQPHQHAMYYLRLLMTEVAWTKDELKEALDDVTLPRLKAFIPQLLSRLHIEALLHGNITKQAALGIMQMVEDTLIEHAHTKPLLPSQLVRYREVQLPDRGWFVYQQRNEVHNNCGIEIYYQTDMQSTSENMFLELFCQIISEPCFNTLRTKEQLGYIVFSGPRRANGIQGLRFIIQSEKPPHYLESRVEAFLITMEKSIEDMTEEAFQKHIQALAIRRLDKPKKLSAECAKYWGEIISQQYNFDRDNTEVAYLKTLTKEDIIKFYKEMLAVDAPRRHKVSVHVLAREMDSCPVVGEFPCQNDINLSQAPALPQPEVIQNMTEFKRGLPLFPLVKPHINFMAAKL
Summary of the method: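 Assay system – recombinant WT IDE · Buffer or medium – HEPES, pH 7.4 · Incubation – reaction at room temperature · Detection – fluorescence polarization, ex 485 nm, em 525 nm · Control set – DMSO-only wells as low control, IDE inhibitor Ii1 as high · Repeats – each compound dose-response run in triplicate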
`c1coc(Cn2c(SCc3nc4ccccc4[nH]3)nnc2-c2cnccn2)c1` was tested, and the IC50 was > 33 µM (inactive). An IC50 of 7 µM was found for `O=C(c1ccc2nc(C(F)(F)F)[nH]c2c1)N1CCN(C(=O)C2COc3ccccc3O2)CC1` (centres undefined) in this work. For `Cc1ccc(COCc2nnc(SCc3nc4ccccc4[nH]3)n2Cc2ccco2)cc1`, the IC50 was > 33 µM (inactive). An IC50 of 4 µM was found for `COc1cccc(C(=O)N2CCN(C(=O)C3COc4ccccc4O3)CC2)c1` (centres undefined) in this work. In the case of `O=C(c1ccc(Oc2ccccc2)cc1)N1CCN(C(=O)C2COc3ccccc3O2)CC1` (centres undefined), the IC50 is reported as > 33 µM (inactive). With `c1coc(Cn2c(SCc3nc4ccccc4[nH]3)nnc2-c2cccs2)c1` the IC50 was > 33 µM (inactive). For `COc1cc(C(=O)N2CCN(C(=O)C3COc4ccccc4O3)CC2)cc(Cl)c1OC` (centres undefined), the IC50 was > 33 µM (inactive). With `Cc1ccc(-c2nnc(SCc3nc4ccccc4[nH]3)n2Cc2ccco2)cc1` the IC50 was > 33 µM (inactive). An IC50 of 6 µM was found for `CC(=O)Nc1ccccc1C(=O)N1CCN(C(=O)C2COc3ccccc3O2)CC1` (centres undefined) in this work. With `Cc1nc(COc2ccc(C(=O)N3CCN(C(=O)C4COc5ccccc5O4)CC3)cc2)cs1` (centres undefined) the IC50 was > 33 µM (inactive). With `c1coc(Cn2c(SCc3nc4ccccc4[nH]3)nnc2-c2ccco2)c1` the IC50 was > 33 µM (inactive). For `c1ccc(-c2nnc(SCc3nc4ccccc4[nH]3)n2Cc2ccco2)nc1`, the IC50 was > 33 µM (inactive). With `COc1ccc(C(=O)N2CCN(C(=O)COc3ccccc3)CC2)cc1OC` the IC50 was > 33 µM (inactive). `COc1ccc(C(=O)N2CCN(C(=O)COc3ccc(C)cc3)CC2)cc1OC` was tested, and the IC50 was > 33 µM (inactive). In the case of `O=C(c1ccc(OCC2CCCO2)cc1)N1CCN(C(=O)C2COc3ccccc3O2)CC1` (centres undefined), the IC50 is reported as > 33 µM (inactive). With `CCOc1ccc(C(=O)N2CCN(C(=O)C3COc4ccccc4O3)CC2)cc1` (centres undefined) the IC50 was > 33 µM (inactive). For `COc1ccc(C(=O)N2CCN(C(=O)C3CC(=O)N(c4ccccc4)C3)CC2)cc1OC` (centres undefined), the IC50 was > 33 µM (inactive). With `COc1ccc(OCC(=O)N2CCN(C(=O)c3ccc(OC)c(OC)c3)CC2)cc1` the IC50 was > 33 µM (inactive). `COc1ccc(C(=O)N2CCN(C(=O)CCc3c[nH]c4ccccc34)CC2)cc1OC` was tested, and the IC50 was > 33 µM (inactive). `O=C(c1ccc(Oc2ccc(F)cc2)cc1)N1CCN(C(=O)C2COc3ccccc3O2)CC1` (centres undefined) was tested, and the IC50 was > 33 µM (inactive). In the case of `COc1ccc(C(=O)N2CCN(C(=O)C(c3ccccc3)c3ccccc3)CC2)cc1OC`, the IC50 is reported as > 33 µM (inactive). For `c1ccc(-c2nnc(SCc3nc4ccccc4[nH]3)n2Cc2ccco2)cc1`, the IC50 was > 33 µM (inactive). In the case of `COc1ccc(C(=O)N2CCN(C(=O)COc3ccc(Cl)cc3)CC2)cc1OC`, the IC50 is reported as > 33 µM (inactive). With `Clc1ccc(COCc2nnc(SCc3nc4ccccc4[nH]3)n2Cc2ccco2)cc1` the IC50 was > 33 µM (inactive).
